Test results taken from ChEMBL document CHEMBL3804779, “Novel free fatty acid receptor 1 (GPR40) agonists based on 1,3,4-thiadiazole-2-carboxamide scaffold” (Bioorg Med Chem, 2016).

Assays:
[1] = target: Free fatty acid receptor 1 (Homo sapiens, UniProt O14842); test: Agonist activity at human GPR40 expressed in CHO cells by calcium influx assay; format: functional, cell-based
Method in brief: (§1)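 CHO cells stably expressing the receptor (GPR40, GPR41, GPR43 or GPR120) plated 24 h before assay and loaded with calcium dye for 1 h. Calcium flux read on FLIPR Tetra. Agonist response taken as maximum fluorescence change over baseline. Concentration-response curves fitted for EC50. GW9508 run as positive control.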

[2] = target: T1, Free fatty acid receptor 3 (Homo sapiens, UniProt O14843); test: Agonist activity at human GPR41 (unknown origin) expressed in CHO cells by calcium influx assay; format: functional, cell-based; method in brief: as §1
T1 sequence (O14843 whole entry): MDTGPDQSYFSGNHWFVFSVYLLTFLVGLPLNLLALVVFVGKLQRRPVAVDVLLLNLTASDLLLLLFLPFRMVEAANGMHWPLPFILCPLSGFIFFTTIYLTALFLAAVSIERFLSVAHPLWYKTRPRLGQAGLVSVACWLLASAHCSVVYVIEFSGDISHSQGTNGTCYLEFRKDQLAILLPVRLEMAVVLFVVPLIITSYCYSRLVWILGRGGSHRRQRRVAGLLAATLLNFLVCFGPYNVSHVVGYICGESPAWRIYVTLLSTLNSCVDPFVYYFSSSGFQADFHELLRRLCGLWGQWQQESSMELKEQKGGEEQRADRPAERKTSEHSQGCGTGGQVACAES

[3] = target: T2, Free fatty acid receptor 2 (Homo sapiens, UniProt O15552); test: Agonist activity at human GPR43 (unknown origin) expressed in CHO cells by calcium influx assay; format: functional, cell-based; method in brief: as §1
T2 sequence (O15552 whole entry): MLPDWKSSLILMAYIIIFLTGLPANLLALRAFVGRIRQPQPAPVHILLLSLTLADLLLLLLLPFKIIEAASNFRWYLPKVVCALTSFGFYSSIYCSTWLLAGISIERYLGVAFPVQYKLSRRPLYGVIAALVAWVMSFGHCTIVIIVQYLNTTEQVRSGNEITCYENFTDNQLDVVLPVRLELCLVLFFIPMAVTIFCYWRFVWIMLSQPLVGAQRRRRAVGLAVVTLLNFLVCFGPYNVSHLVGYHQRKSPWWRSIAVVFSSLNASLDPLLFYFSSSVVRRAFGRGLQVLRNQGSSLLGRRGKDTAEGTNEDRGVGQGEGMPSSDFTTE

[4] = target: T3, Free fatty acid receptor 4 (Homo sapiens, UniProt Q5NUL3); test: Agonist activity at human GPR120 (unknown origin) expressed in CHO cells by calcium influx assay; format: functional, cell-based; method in brief: as §1
T3 sequence (Q5NUL3 whole entry): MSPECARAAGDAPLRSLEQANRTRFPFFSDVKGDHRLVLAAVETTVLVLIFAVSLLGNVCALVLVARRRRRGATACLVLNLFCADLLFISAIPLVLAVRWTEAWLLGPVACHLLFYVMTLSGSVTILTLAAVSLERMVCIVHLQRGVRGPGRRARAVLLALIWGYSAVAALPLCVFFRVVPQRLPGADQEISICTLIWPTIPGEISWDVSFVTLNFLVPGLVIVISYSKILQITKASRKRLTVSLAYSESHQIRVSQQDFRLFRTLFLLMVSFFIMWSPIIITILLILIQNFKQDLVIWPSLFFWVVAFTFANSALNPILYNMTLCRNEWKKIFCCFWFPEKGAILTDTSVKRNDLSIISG

[5] = Half life in mouse plasma at 1 uM by LC-MS/MS analysis; format: ADME
Method in brief: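 Compound at 1 uM (1% DMSO final) incubated in mouse plasma at 37 °C with shaking. Five time points sampled over 120 min, each quenched with acetonitrile and centrifuged. Supernatant analysed by LC-MS/MS for percentage remaining and T1/2. Verapamil and propantheline used as references.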

[6] = Protein binding in mouse plasma at 1 uM after 5 hrs by HPLC-MS/MS analysis; format: ADME, cell-free; settings: read-out: PPB (converted)
Method in brief: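 Equilibrium dialysis (MWCO 12-14 kDa) of mouse plasma spiked at 1 uM (1% solvent final) against PBS pH 7.4, 37 °C, orbital shaking, 5 h, in quadruplicate. Chamber samples matrix-matched, precipitated with acetonitrile and analysed by HPLC-MS/MS. % bound = (1 − buffer/plasma peak area) × 100. Recovery checked against an undialyzed standard. Verapamil used as reference.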

[7] = Metabolic stability in BALB/c mouse liver microsomes at 2 uM after 40 mins by HPLC analysis; format: ADME
Method in brief: (§2)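 BALB/c male mouse liver microsomes (pooled, perfused livers) at 0.42 mg protein/ml in 100 mM phosphate buffer pH 7.4 with MgCl2 and an NADPH-regenerating system. Compound at 2 uM (1.6% solvent final) incubated at 37 °C in duplicate. Five time points over 40 min, quenched with acetonitrile and read by HPLC-MS/MS. Controls lacked NADPH. kel from ln(AUC) vs time regression; T1/2 = 0.693/kel; CLint scaled per mg microsomal protein.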

[8] = Distribution coefficient, log D of the compound at pH 7.4 by LC-MS/MS analysis; format: physicochemical; settings: octanol/water
Method in brief: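 Shake-flask partitioning between n-octanol and PBS, run in duplicate. Compound added from 10 mM DMSO stock to pre-equilibrated phases, shaken 1 h and separated by centrifugation. Each phase diluted and quantified by LC-MS/MS. D calculated from peak areas corrected for dilution (100·So/Sp). Reference compound included.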

[9] = Intrinsic clearance in BALB/c mouse liver microsomes at 2 uM after 40 mins by HPLC analysis; format: ADME; settings: read-out: CLH; method in brief: as §2
hERG (KCNH2) [10] = target: T4, hERG (KCNH2) (Homo sapiens, UniProt Q12809); test: Inhibition of human ERG expressed in cell membranes at 20 uM after 4 hrs by fluorescence polarization assay; settings: cell membranes that express human ERG
T4 sequence (Q12809 whole entry): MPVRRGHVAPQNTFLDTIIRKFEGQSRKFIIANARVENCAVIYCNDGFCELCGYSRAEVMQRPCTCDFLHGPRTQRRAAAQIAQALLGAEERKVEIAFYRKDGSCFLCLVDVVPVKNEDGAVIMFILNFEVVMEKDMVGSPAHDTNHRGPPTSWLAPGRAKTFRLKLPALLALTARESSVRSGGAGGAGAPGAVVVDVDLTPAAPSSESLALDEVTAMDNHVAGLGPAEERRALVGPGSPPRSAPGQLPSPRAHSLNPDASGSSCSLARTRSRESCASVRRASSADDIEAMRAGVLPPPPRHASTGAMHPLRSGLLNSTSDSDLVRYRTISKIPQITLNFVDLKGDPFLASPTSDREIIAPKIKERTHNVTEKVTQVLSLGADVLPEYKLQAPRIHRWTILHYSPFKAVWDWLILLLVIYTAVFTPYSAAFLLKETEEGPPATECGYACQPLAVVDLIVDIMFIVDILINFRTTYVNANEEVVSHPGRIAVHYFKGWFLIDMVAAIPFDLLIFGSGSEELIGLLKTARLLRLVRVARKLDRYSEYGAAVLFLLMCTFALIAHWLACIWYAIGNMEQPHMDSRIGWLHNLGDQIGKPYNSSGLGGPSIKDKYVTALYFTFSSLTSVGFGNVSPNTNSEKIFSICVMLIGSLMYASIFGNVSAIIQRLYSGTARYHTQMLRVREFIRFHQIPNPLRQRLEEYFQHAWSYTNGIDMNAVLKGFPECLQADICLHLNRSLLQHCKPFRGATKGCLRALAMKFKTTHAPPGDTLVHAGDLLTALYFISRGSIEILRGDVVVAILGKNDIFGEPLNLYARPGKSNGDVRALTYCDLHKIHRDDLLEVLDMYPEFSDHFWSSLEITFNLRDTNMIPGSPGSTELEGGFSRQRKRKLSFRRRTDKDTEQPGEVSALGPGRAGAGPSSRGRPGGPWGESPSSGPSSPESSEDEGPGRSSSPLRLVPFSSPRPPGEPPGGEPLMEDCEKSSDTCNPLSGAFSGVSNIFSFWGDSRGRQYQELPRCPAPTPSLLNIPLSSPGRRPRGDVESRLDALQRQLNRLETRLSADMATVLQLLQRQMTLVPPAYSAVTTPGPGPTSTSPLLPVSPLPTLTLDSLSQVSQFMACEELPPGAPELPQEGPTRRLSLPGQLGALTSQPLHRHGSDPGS
Method in brief: (§3)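 Predictor hERG fluorescence polarization kit used per manufacturer's protocol. hERG-containing cell membranes incubated with fluorescent tracer and test compound at 1, 5 or 20 uM for 4 h.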

hERG (KCNH2) [11] = target: T4, hERG (KCNH2); test: Inhibition of human ERG expressed in cell membranes at 5 uM after 4 hrs by fluorescence polarization assay; settings: cell membranes that express human ERG; method in brief: as §3
hERG (KCNH2) [12] = target: T4, hERG (KCNH2); test: Inhibition of human ERG expressed in cell membranes at 1 uM after 4 hrs by fluorescence polarization assay; settings: cell membranes that express human ERG; method in brief: as §3
CYP1A2 = target: T5, CYP1A2 (Homo sapiens, UniProt P05177); test: Inhibition of CYP1A2 (unknown origin) at 20 uM by P450-glo assay; format: ADME
T5 sequence (P05177 whole entry): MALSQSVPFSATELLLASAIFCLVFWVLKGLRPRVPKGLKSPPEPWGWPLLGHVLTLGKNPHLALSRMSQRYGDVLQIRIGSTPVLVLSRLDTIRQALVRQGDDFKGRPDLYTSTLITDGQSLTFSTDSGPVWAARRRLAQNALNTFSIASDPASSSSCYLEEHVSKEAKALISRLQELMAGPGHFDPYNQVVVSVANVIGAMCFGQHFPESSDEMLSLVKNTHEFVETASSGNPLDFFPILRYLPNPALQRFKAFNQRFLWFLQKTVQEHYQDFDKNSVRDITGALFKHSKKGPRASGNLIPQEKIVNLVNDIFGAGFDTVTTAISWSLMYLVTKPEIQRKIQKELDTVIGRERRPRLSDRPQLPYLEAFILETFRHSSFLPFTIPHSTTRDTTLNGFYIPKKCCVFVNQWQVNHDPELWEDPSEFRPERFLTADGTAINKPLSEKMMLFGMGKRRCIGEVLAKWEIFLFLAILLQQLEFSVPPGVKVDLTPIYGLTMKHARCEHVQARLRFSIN
Method in brief: (§4)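 P450-Glo luminescent assay run per manufacturer's protocol. Each CYP isoform incubated with its luminogenic substrate and test compound at 20 uM (0.25% DMSO final), in quadruplicate. Control membranes without CYP served as baseline.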

CYP2C9 = CYP2C9 (Homo sapiens, UniProt P11712); test: Inhibition of CYP2C9 (unknown origin) at 20 uM by P450-glo assay; format: ADME; method in brief: as §4
Chain of CYP2C9 (P11712 whole entry): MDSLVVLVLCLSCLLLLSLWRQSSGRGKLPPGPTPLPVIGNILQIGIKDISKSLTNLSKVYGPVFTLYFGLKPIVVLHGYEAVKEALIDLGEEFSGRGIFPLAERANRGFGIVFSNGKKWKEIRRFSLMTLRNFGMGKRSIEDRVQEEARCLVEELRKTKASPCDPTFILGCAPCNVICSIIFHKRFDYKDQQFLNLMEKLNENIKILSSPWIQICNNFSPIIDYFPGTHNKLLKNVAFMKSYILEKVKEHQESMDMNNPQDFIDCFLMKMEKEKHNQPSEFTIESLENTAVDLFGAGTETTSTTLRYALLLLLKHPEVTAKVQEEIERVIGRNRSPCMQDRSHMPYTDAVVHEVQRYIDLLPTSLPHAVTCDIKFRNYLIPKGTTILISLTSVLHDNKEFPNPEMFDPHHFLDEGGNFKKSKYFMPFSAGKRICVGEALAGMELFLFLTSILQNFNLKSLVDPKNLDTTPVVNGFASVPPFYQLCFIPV

CYP2C19 = CYP2C19 (Homo sapiens, UniProt P33261); test: Inhibition of CYP2C19 (unknown origin) at 20 uM by P450-glo assay; format: ADME; method in brief: as §4
Chain of CYP2C19 (P33261 whole entry): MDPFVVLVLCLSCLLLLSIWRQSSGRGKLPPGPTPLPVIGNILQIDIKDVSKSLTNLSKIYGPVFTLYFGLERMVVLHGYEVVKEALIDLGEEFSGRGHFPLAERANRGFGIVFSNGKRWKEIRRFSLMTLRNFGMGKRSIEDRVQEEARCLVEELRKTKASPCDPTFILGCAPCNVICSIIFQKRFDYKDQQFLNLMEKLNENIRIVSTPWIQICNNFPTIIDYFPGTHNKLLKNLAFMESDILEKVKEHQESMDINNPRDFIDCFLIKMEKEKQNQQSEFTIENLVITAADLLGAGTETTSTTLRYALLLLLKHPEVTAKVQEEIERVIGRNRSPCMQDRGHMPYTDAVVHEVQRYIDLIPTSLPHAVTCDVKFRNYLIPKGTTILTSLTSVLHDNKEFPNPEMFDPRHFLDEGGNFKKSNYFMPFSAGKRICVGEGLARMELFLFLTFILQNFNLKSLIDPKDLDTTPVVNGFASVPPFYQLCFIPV

CYP2D6 = CYP2D6 (Homo sapiens, UniProt P10635); test: Inhibition of CYP2D6 (unknown origin) at 20 uM by P450-glo assay; format: ADME; method in brief: as §4
Chain of CYP2D6 (P10635 whole entry): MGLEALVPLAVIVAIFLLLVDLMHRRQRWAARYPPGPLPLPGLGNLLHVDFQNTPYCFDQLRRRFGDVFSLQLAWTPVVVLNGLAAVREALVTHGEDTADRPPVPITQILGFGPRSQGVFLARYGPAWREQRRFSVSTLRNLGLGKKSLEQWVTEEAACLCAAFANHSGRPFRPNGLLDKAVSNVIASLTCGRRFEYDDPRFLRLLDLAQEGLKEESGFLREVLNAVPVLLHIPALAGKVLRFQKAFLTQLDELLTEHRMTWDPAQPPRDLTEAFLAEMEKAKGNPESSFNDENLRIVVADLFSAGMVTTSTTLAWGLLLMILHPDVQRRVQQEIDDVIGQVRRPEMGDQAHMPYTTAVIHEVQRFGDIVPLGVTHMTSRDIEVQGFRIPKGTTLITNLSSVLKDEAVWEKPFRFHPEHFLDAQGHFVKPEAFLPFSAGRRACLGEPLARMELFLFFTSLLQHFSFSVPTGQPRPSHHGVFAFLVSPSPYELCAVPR

CYP3A4 = CYP3A4 (Homo sapiens, UniProt P08684); test: Inhibition of CYP3A4 (unknown origin) at 20 uM by P450-glo assay; format: ADME
Chain of CYP3A4 (P08684 whole entry): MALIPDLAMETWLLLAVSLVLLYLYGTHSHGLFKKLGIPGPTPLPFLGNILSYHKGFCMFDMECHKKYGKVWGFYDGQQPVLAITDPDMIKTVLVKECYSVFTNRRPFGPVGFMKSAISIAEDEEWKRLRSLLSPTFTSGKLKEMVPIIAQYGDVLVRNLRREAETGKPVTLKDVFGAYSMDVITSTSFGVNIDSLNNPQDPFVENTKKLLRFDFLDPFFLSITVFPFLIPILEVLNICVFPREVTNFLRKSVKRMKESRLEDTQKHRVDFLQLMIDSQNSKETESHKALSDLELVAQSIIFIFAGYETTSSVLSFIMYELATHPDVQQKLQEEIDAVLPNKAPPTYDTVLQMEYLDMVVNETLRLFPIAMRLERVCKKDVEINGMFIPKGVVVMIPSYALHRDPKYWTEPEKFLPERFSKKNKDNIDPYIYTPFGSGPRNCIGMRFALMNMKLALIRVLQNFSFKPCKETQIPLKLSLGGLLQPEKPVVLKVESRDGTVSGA

Chain of Free fatty acid receptor 1 (O14842 whole entry): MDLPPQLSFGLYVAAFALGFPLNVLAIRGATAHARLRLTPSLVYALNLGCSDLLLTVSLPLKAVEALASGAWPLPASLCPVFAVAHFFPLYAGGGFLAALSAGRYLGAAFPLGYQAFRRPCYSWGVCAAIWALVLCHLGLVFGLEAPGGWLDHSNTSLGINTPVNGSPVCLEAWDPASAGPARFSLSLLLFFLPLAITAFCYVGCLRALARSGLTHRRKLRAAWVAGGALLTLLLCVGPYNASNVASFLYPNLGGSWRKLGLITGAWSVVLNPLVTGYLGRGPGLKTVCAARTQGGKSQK

With `Cc1ccccc1NC(=O)c1nnc(COc2ccc(CCC(=O)O)cc2)s1` the EC50 [1] was 1.52 µM.
In the case of `COc1cccc(NC(=O)c2nnc(COc3ccc(CCC(=O)O)cc3)s2)c1`, the EC50 [1] is reported as 4.68 µM.
`O=C(O)CCc1nnc(C(=O)Nc2cccc(-c3ccc(F)cc3)c2)s1` showed an EC50 [1] of 1.28 µM, an EC50 [2] greater than 10 µM and an EC50 [3] greater than 10 µM. For the same compound, the EC50 [4] was greater than 10 µM, the half-life at 1 µM [5] was greater than 240 min and the fraction unbound at 5 h, 1 µM [6] was 0.059. It also gave a half-life at 2 µM [7] of 209 min, a logD [8] of 0.96 and a microsomal CLint at 2 µM [9] of 8 µL/min/mg. It also gave an inhibition at 4 h, 20 µM (hERG (KCNH2) [10]) of -1%, an inhibition at 4 h, 5 µM (hERG (KCNH2) [11]) of -1% and an inhibition at 4 h, 1 µM (hERG (KCNH2) [12]) of -6%. The inhibition at 20 µM (CYP1A2) was 47.2%, the inhibition at 20 µM (CYP2C9) was -1.9% and the inhibition at 20 µM (CYP2C19) was 25.2%. For the same compound, the inhibition at 20 µM (CYP2D6) was 11.8% and the inhibition at 20 µM (CYP3A4) was -5.1%.
`O=C(O)CCc1ccc(OCc2nnc(C(=O)Nc3ccccc3F)s2)cc1` gave an EC50 [1] of 0.58 µM, an EC50 [2] greater than 10 µM and an EC50 [3] greater than 10 µM. For the same compound, the EC50 [4] was greater than 10 µM, the half-life at 1 µM [5] was 20.4 min and the half-life at 2 µM [7] was 6.9 min. The logD [8] was 0.95, the microsomal CLint at 2 µM [9] was 241 µL/min/mg and the inhibition at 4 h, 20 µM (hERG (KCNH2) [10]) was 4%. The inhibition at 4 h, 5 µM (hERG (KCNH2) [11]) was -7%, the inhibition at 4 h, 1 µM (hERG (KCNH2) [12]) was 9% and the inhibition at 20 µM (CYP1A2) was 18.8%. It also gave an inhibition at 20 µM (CYP2C9) of 12.8%, an inhibition at 20 µM (CYP2C19) of -3.3% and an inhibition at 20 µM (CYP2D6) of 6.6%. It also gave an inhibition at 20 µM (CYP3A4) of -28.7%.
For `O=C(O)CCc1ccc(OCc2nnc(C(=O)Nc3cccc(F)c3)s2)cc1`, the EC50 [1] was 1.19 µM.
In the case of `O=C(O)CCc1ccc(OCc2nnc(C(=O)Nc3ccc(F)c(F)c3)s2)cc1`, the EC50 [1] is reported as 0.58 µM, the EC50 [2] is reported as greater than 10 µM and the EC50 [3] is reported as greater than 10 µM. The EC50 [4] was greater than 10 µM.
`O=C(O)CCc1ccc(OCc2nnc(C(=O)Nc3ccc(Cl)cc3)s2)cc1` showed an EC50 [1] of 3.69 µM.
In the case of `Cc1cccc(NC(=O)c2nnc(COc3ccc(CCC(=O)O)cc3)s2)c1`, the EC50 [1] is reported as 1.77 µM.
`O=C(O)CCc1ccc(OCc2nnc(C(=O)Nc3ccccc3)s2)cc1` gave an EC50 [1] of 1.06 µM.
